≈ marks a conversion by molar mass, not a printed value. Calls of active or inactive are those of the source. The calls are words filed in the database; no cut-off is given here.
How the values were obtained:
[1] = test system: Ca9-22; test: Induction of apoptosis in human Ca9-22 cells at 500 nM after 48 hrs by Annexin V/propidium iodide staining-based flow cytometric analysis relative to control; type: functional, cell-based
Outline: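 Seeding density: NCI-H929 and Ca9.22 at 30×10^4 cells/mL, SCC4 at 15×10^4 cells/mL. Cells exposed 48 h to compound (500 nM; 50 μM in SCC4 for one compound) or vehicle (1% EtOH v/v). Annexin V/PI staining, flow cytometry, 10,000 cells gated on vehicle-treated cells. Three independent experiments, mean ± S.E.M, T-test.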

[2] = test system: HL-60; test: Cytotoxicity against human HL60 cells assessed as reduction in cell viability after 72 hrs by alamar blue assay; type: functional, cell-based; details: HL-60, 72 h
Outline: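 HL-60 at 300,000 cells/ml treated in triplicate with compound or vehicle (0.1% v/v DMSO) for 72 h. Cells then incubated in 10% (v/v) AlamarBlue and fluorescence read at excitation 544 nm, emission 590 nm. IC50 is the mean of at least three separate determinations.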

[3] = Ratio of IC50 for human A2780AD cells to IC50 for human A2780 cells; type: functional
Outline: (§1)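 Relative resistance: IC50 in the P-gp overexpressing resistant line divided by IC50 in the parental line. Both IC50s came from the 48 h MTT assay (serial dilutions, absorbance at 595/690 nm, log-dose response curves, three independent assays).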

[4] = test system: NIH3T3; test: Cytotoxicity against mouse NIH/3T3 cells harboring MDR G185 after 48 hrs by MTT assay; type: functional, cell-based; details: NIH3T3, 48 h
Outline: (§2)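 Cells seeded at 12,000 to 17,000 per well depending on line, incubated overnight, then given serial dilutions of ligand for 48 h. MTT at 2.5 mg/mL added for 4 h at 37 °C, formazan solubilized overnight (10% SDS, 45% dimethylformamide, pH 5.5), absorbance read at 595/690 nm. IC50 from log-dose response curves; mean ± SE of three independent assays.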

[5] = molecular target: T1, Tubulin (Homo sapiens) (UniProt P68371+Q9H4B7+P0DPH7+P68366+Q13509+Q71U36+P04350+Q3ZCM7+P07437+P68363+Q9BQE3+Q6PEY2+Q13885+Q9BVA1+Q9BUF5); test: Displacement of podophyllotoxin from tubulin (unknown origin) by ultracentrifugation method; type: protein-complex assay
[6] = test system: HL-60; test: Induction of autophagy in human HL60 cells assessed as […] in LC3B-2 levels at 10 uM after 16 hrs in presence of lysosomal inhibitor chloroquine by immunoblot analysis; type: functional, cell-based
Outline: (§3)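 HL-60 in serum-supplemented RPMI 1640, or starved in Earle's Balanced Salts for 15 min beforehand, then treated with 10 μM compound with or without 40 μM chloroquine for 1 h 45 min or 16 h. LC3B-II measured by immunoblot, densitometry normalized to actin, three independent experiments, Student's T-test.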

[7] = Chemical stability of compound in pH 7.4 aqueous solution assessed as compound remaining after 24 hrs by HPLC analysis; type: physicochemical; details: read-out: Stability
[8] = test system: SCC-4; test: Cytotoxicity against human SCC4 cells after 48 hrs by MTT assay; type: functional, cell-based; details: SCC-4, 48 h
Outline: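 Cells (NCI-H929 in RPMI-1640 GlutaMAX; SCC4 in DMEM GlutaMAX; 10% FBS, 37 °C, 5% CO2) treated with increasing concentrations for 48 h. IC50 is the mean of three independent experiments.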

[9] = test system: PC-9; test: Cytotoxicity against human PC9 cells assessed as reduction in cell survival at 0.1 to 10 uM after 18 hrs by MTT assay; type: functional, cell-based
Outline: (§4)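 Seeded at 2,500 cells/well in medium with 10% serum. After adhesion, exposed to 0.1, 1 and 10 μM in medium with 5% serum for 18 h. Medium then replaced with fresh medium containing 1.2 mM MTT for 4 h; formazan dissolved in DMSO, absorbance at 540 nm. Results given as % of basal response.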

[10] = test system: HCC827; test: Cytotoxicity against human HCC827 cells assessed as reduction in cell survival at 0.1 to 10 uM after 18 hrs by MTT assay; type: functional, cell-based; outline: as §4
[11] = test system: PC-9; test: Induction of apoptosis in human PC9 cells assessed as increase in caspase-3 expression at 10 uM after 18 hrs by Western blot analysis; type: functional, cell-based
Outline: (§5)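 PC9 and HCC827 maintained in DMEM with 10% FBS, then exposed to 10 μM compound for 18 h in 5% serum. Caspase 3 activation and cell cycle proteins examined by western blot.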

[12] = test system: HL-60; test: Induction of autophagy in serum starved human HL60 cells assessed as increase in LC3B-2 levels at 10 uM after 105 mins by immunoblot analysis; type: functional, cell-based; outline: as §3
[13] = Ratio of IC50 for mouse NIH/3T3 cells harboring MDR G185 to IC50 for mouse NIH/3T3 cells; outline: as §1
[14] = test system: Ca9-22; test: Cytotoxicity against human Ca9-22 cells after 48 hrs by MTT assay; type: functional, cell-based; details: Ca9-22, 48 h
[15] = test system: HCC827; test: Induction of apoptosis in human HCC827 cells assessed as increase in p21 expression at 10 uM after 18 hrs by Western blot analysis; type: functional, cell-based; outline: as §5
[16] = test system: NB-4; test: Cell cycle arrest in human NB4 cells assessed as accumulation of cells at G1 phase after 24 hrs by propidium iodide staining-based flow cytometric analysis; type: functional
Outline: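 NB4 cultured at 37 °C, 5% CO2 in RPMI-1640 with 10% heat-inactivated FBS. Treated at 50 and 100 nM, 1 and 10 μM for 24 h. Cells fixed/permeabilized in 70% ethanol overnight at 4 °C, then given RNase and 20 μg/ml PI for 30 min. Doublets excluded, 20,000 events per sample; cell-cycle phase distribution analysed.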

[17] = Solubility of compound in pH 3 aqueous solution after 12 hrs by HPLC analysis; type: physicochemical
[18] = Cytotoxicity against human A2780AD cells after 48 hrs by MTT assay; type: functional, cell-based; outline: as §2
[19] = test system: HL-60; test: Induction of autophagy in serum starved human HL60 cells assessed as increase in LC3B-2 levels at 10 uM after 105 mins in presence of lysosomal inhibitor chloroquine by immunoblot analysis; type: functional, cell-based; outline: as §3
[20] = test system: HL-60; test: Induction of autophagy in human HL60 cells assessed as increase in LC3B-2 levels at 10 uM after 105 mins in presence of lysosomal inhibitor chloroquine by immunoblot analysis; type: functional, cell-based; outline: as §3
[21] = Chemical stability of compound in pH 3 aqueous solution assessed as compound remaining after 24 hrs by HPLC analysis; type: physicochemical; details: read-out: Stability
[22] = test system: Ca9-22; test: Cytotoxicity against human Ca9-22 cells after 72 hrs by MTT assay; type: functional, cell-based; details: Ca9-22, 72 h
[23] = test system: HCC827; test: Induction of apoptosis in human HCC827 cells assessed as increase in caspase-3 expression at 10 uM after 18 hrs by Western blot analysis; type: functional, cell-based; outline: as §5
[24] = test system: HCC827; test: Induction of apoptosis in human HCC827 cells assessed as reduction in cyclin D1 expression at 10 uM after 18 hrs by Western blot analysis; type: functional, cell-based; outline: as §5
[25] = molecular target: T1, Tubulin (Homo sapiens); test: Inhibition of tubulin (unknown origin) polymerization at 27.5 uM measured over 70 mins by turbidity method; type: protein-complex assay
Outline: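 Tubulin at 25 µM in GAB buffer (10 mM sodium phosphate, 30% glycerol, 1 mM EGTA, 6 mM MgCl2, 1 mM GTP, pH 6.7) with 27.5 µM compound or DMSO vehicle. Turbidity is read at 355 nm for 70 min at 37 °C. Data are normalized to the initial stable absorbance plateau to correct for compound absorbance.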

SMILES: CC(=O)OC1=C(c2cccc3ncccc23)Oc2cc3ccccc3cc2-n2cccc21
- Activity [1]: inactive
- IC50 [2]: 0.294 µM
- Ratio IC50 [3]: 1.15
- IC50 [4]: 0.084 µM
- inhibition [5]: Active
- Activity [6]: Active
- remaining at 24 h [7]: 95.6%
- IC50 [8]: 0.222 µM
- Activity [9]: Active
- Activity [10]: Active
- Activity [11]: Active
- Activity [12]: Active
- Ratio IC50 [13]: 2
- IC50 [14]: 13.4 µM
- Activity [15]: Active
- Activity [16]: Dose-dependent effect
- solubility at 12 h [17]: 210 µM (≈ 88 µg/mL)
- IC50 [18]: 0.092 µM
- Activity [19]: Active
- Activity [20]: Active
- remaining at 24 h [21]: 65%
- IC50 [22]: 4.5 µM
- Activity [23]: Active
- Activity [24]: Active
- inhibition [25]: Active
